Measurements published in PubChem BioAssay.
Calls of active or inactive are those of the source.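 The calls were made as follows, unless noted: active = potentiation averaged over duplicate wells exceeding buffer-only control mean by more than 3 SD; inactive = the rest.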

system: not listed separately; assay: nonspecific flux increase, KCNQ1-free cells – parental CHO cells, counter-screen for KCNQ1 potentiator project (AID 493006;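 active = duplicate-averaged activation above buffer control mean plus 5 SD of those controls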); conditions: parental CHO-K1 cells, FluxOR thallium flux, at 10 µM; active compounds read high
Method in brief: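 Assay system: Untransfected host CHO-K1 cells with FluxOR thallium dye | Probe or stimulus: Potassium/thallium depolarization pulse | Schedule: Overnight 37 °C plating, 90 min RT dye, 20 min compound | Detection: Kinetic thallium-flux fluorescence | Read-out: Max-minus-min fluorescence over baseline, percent of buffer-to-R-L3 span | Benchmarks: Low control buffer, high control R-L3 activator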

Compound | outcome | activation
CO/N=C/CC(=O)Nc1ccc(F)cc1F | inactive | –
COc1cccc(NC(=O)c2cncs2)c1 | inactive | –
Oc1c(N=NC(=S)Nc2ccccc2F)c2ccccc2n1Cc1ccccc1Cl | – | 180% (active)
Cn1cccc1/C=N/n1c(-c2ccc(C(C)(C)C)cc2)n[nH]c1=S | inactive | –
COc1ccc(CCNC(=O)c2ccc(N(C)S(=O)(=O)c3ccc(C)cc3)cc2)cc1OC | inactive | –
O=S(=O)(Nc1ccccc1Cl)c1ccc(NS(=O)(=O)c2cccs2)cc1 | inactive | –
CCSC(=S)c1c(C)[nH]n(-c2ccccc2)c1=O | – | 164% (active)
CC1CCc2sc3nc(N4CCN(CCO)CC4)n4ncnc4c3c2C1 (stereo not given) | – | 510% (active)
COc1ccc(S(=O)(=O)N2CCCC(C(=O)O)C2)cc1 (stereo not given) | inactive | –
CNC(=S)Nc1sc2c(c1C(=O)OC)CCC2 | – | 252% (active)
CC1CCN(c2ncnc3ccccc23)CC1 | inactive | –
CC(NC(=S)NC(=O)c1ccccc1Br)c1ccccc1 (stereo not given) | inactive | –
CC(Sc1n[nH]c(N)n1)C(=O)NC1CCCCC1C (stereo not given) | – | 152% (active)
O=C(NNC(=O)c1ccc(Cl)c(Cl)c1)c1ccncc1 | inactive | –
O=c1c2ccccc2nc(-c2ccc(Cl)c(Cl)c2)n1O | – | 518% (active)
Cc1ccc(C)c(NS(=O)(=O)c2cc(C(=O)NCc3ccccn3)ccc2Cl)c1 | inactive | –
CCN(C(=O)COC(=O)c1ccccc1Nc1cccc(C)c1C)C1CCS(=O)(=O)C1 (stereo not given) | inactive | –
CN=C1c2cc3cc(OC)ccc3n2CCN1Cc1ccccc1 | inactive | –
Cc1cccc(C(=O)Nc2ccccc2C(=O)NCc2cccnc2)c1 | inactive | –
O=C(NCc1ccccc1)c1onc(CSc2ccc(F)cc2)c1C(=O)NCCCN1CCOCC1 | inactive | –

target: Potassium voltage-gated channel subfamily KQT member 1 (Homo sapiens) (UniProt P51787); assay: enhancement of KCNQ1 channel thallium flux – FluxOR thallium flux, CHO cells, duplicates, confirmation (AID 493007); conditions: KCNQ1 cell line, FluxOR thallium flux fluorescence, at 10 µM; active compounds read high, % of reference activator effect, buffer zero;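 as to outcome: cells depolarized by a potassium plus thallium sulfate stimulus after compound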
Method in brief: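 Material: KCNQ1-expressing CHO cell line; Incubation: FluxOR dye loading 90 min, compound exposure 20 min, room temperature; Detection: FluxOR Tl+ flux fluorescence, 10 s baseline plus 110 s recording; Read-out: percent activation between buffer and R-L3 responses; Control set: buffer-only wells as 0% and R-L3 activator as 100%; Replication: duplicate wells per compound.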

Chain of Potassium voltage-gated channel subfamily KQT member 1 (Homo sapiens) (P51787 whole entry, looked up): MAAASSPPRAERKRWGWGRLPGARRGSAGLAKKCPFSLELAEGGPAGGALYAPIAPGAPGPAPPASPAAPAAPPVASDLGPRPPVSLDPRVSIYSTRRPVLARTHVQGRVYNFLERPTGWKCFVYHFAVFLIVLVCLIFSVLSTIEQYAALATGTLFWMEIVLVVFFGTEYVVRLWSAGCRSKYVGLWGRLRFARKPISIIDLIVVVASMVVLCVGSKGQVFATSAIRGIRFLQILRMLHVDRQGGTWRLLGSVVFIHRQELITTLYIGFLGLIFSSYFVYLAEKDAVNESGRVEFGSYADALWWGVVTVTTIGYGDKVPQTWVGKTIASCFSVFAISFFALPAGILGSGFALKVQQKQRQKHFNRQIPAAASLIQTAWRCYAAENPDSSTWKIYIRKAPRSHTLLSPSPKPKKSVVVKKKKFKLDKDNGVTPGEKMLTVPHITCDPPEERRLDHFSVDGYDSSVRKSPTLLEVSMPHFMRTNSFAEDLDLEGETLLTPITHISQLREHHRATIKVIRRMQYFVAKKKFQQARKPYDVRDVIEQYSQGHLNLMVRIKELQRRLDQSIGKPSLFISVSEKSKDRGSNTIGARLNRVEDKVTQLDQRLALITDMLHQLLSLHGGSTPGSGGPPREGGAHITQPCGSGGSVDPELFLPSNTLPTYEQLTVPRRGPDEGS

Compound | potentiation | outcome
Fc1ccc2nc(Nc3nc4c(F)cc(F)cc4s3)sc2c1 | 74% (active) | –
N#Cc1ccccc1Oc1ccccc1C=O | 39.5% (active) | –
O=C(NC(=S)Nc1ccccc1Cl)c1cncc(Br)c1 | – | inactive
COc1cccc(/C=N/Nc2snc(SC)c2C#N)c1O | – | inactive
Cc1c(/C=N\NC(=O)c2ccc(F)cc2)cnn1C | – | inactive
CSc1ccc(/C=N/n2c(Cc3ccc(Br)cc3)n[nH]c2=S)cc1 | 174% (active) | –
O=C1CC(c2cccs2)Cc2nc(NC(=O)C3CC3)ncc21 (stereo not given) | – | inactive
CCCn1c(N)c(C(=O)CSc2nc(C)nc3sc(C)c(C)c23)c(=O)[nH]c1=O | 23% (active) | –
COc1cccc(C(=O)NNC(=O)C(=O)Nc2ccc(C)c(Cl)c2)c1 | 99% (active) | –
Cc1ccc(/C(O)=C/C(=O)C(=O)NC23CC4CC(CC(C4)C2)C3)cc1 | 167% (active) | –
CN1C(=O)C2(Oc3ccccc3C3CC(c4ccccc4)=NN32)c2ccccc21 (stereo not given) | – | inactive
N#C/C=C1/NC(=O)c2ccccc2S1 | 22.5% (active) | –
CCC1=NN(C(=O)c2ccc(Br)cc2)C(O)(c2ccccc2)C1 (stereo not given) | – | inactive
Fc1cccc2sc(Nc3nnc(-c4ccco4)o3)nc12 | 100% (active) | –
COc1ccc(CNC(=O)CNC(C)c2ccc(F)cc2)cc1 (stereo not given) | – | inactive
Cc1ccc2nc(C)cc(N/N=C/c3cccnc3)c2c1 | – | inactive
O=C(Nc1nc(=O)c2ccccc2s1)c1ccc(F)cc1 | – | inactive
CCCc1c(C)[nH]c2ccc(NC(C)=O)cc2c1=O | – | inactive
Cn1c(=NC(=O)c2ccco2)sc2cccc(F)c21 | – | inactive
COc1ccccc1CNC(=O)COC(=O)c1nccnc1N | – | inactive

Compound | potentiation | outcome
CO/N=C/CC(=O)Nc1ccc(F)cc1F | – | inactive
COc1cccc(NC(=O)c2cncs2)c1 | – | inactive
Oc1c(N=NC(=S)Nc2ccccc2F)c2ccccc2n1Cc1ccccc1Cl | 81.5% (active) | –
Cn1cccc1/C=N/n1c(-c2ccc(C(C)(C)C)cc2)n[nH]c1=S | 266% (active) | –
COc1ccc(CCNC(=O)c2ccc(N(C)S(=O)(=O)c3ccc(C)cc3)cc2)cc1OC | – | inactive
O=S(=O)(Nc1ccccc1Cl)c1ccc(NS(=O)(=O)c2cccs2)cc1 | 26.5% (active) | –
CCSC(=S)c1c(C)[nH]n(-c2ccccc2)c1=O | 30% (active) | –
CC1CCc2sc3nc(N4CCN(CCO)CC4)n4ncnc4c3c2C1 (stereo not given) | 200% (active) | –
COc1ccc(S(=O)(=O)N2CCCC(C(=O)O)C2)cc1 (stereo not given) | – | inactive
CNC(=S)Nc1sc2c(c1C(=O)OC)CCC2 | 89.5% (active) | –
CC1CCN(c2ncnc3ccccc23)CC1 | – | inactive
CC(NC(=S)NC(=O)c1ccccc1Br)c1ccccc1 (stereo not given) | 84% (active) | –
CC(Sc1n[nH]c(N)n1)C(=O)NC1CCCCC1C (stereo not given) | 37% (active) | –
O=C(NNC(=O)c1ccc(Cl)c(Cl)c1)c1ccncc1 | 18.5% (active) | –
O=c1c2ccccc2nc(-c2ccc(Cl)c(Cl)c2)n1O | 244% (active) | –
Cc1ccc(C)c(NS(=O)(=O)c2cc(C(=O)NCc3ccccn3)ccc2Cl)c1 | – | inactive
CCN(C(=O)COC(=O)c1ccccc1Nc1cccc(C)c1C)C1CCS(=O)(=O)C1 (stereo not given) | – | inactive
CN=C1c2cc3cc(OC)ccc3n2CCN1Cc1ccccc1 | – | inactive
Cc1cccc(C(=O)Nc2ccccc2C(=O)NCc2cccnc2)c1 | – | inactive
O=C(NCc1ccccc1)c1onc(CSc2ccc(F)cc2)c1C(=O)NCCCN1CCOCC1 | – | inactive
